Laboratory results from ChEMBL document CHEMBL1140324, “Rational design of non-nucleoside, potent, and orally bioavailable adenosine deaminase inhibitors: predicting enzyme conformational change and metabolism” (J Med Chem, 2005).
Several values for one entry are separate records, joined by “and”; a condition that tells them apart may be missing. Identical values can stand only once.

Legend:
[1] = biological target: T1, Adenosine deaminase (Homo sapiens, UniProt P00813); assay: Inhibitory concentration against adenosine deaminase
T1 sequence (P00813 whole entry): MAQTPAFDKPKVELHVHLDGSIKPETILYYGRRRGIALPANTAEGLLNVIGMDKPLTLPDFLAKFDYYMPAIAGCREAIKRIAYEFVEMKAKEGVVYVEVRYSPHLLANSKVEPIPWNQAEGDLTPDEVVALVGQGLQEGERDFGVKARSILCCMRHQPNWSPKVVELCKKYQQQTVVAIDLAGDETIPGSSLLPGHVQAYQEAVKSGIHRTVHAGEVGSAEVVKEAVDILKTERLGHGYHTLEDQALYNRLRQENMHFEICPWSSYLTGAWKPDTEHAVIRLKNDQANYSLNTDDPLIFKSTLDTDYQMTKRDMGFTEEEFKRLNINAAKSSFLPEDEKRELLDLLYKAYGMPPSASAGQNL

[2] = species: Rattus norvegicus; assay: Peroral dose showing antiinflammatory effect in adjuvant arthritis model in rats; type: functional; conditions: po
Summary of the method: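 Rat adjuvant arthritis model with oral dosing. Anti-inflammatory potency is reported as ED30 in mg/kg po.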

[3] = system: Rattus norvegicus; assay: (§1) Oral bioavailability in rat (dose 10 mg/kg); type: functional, organism-based
Summary of the method: (§2)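 Rats dosed orally at 10 mg/kg (n = 2–3). Cmax and t1/2 are taken from plasma. AUC covers 0–24 h. Bioavailability is the oral exposure parameter for the same dosing.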

[4] = Maximum plasma concentration after peroral administration of 10 mg/kg in rat; type: ADME, organism-based; design: dose 10 mg/kg, route oral; conditions: po; summary of the method: as §2
[5] = Area under blood-concentration time curve after 10 mg/kg peroral dose in rat; type: ADME, organism-based; design: dose 10 mg/kg, route oral; conditions: in vivo, po; summary of the method: as §2
[6] = Oral bioavailability in dog (dose 10 mg/kg); type: ADME, organism-based, Canis lupus familiaris; conditions: in vivo
Summary of the method: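 Dogs dosed orally at 10 mg/kg (n = 2–3). Oral bioavailability was determined.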

[7] = In vitro clearance in human liver microsomes; type: ADME, Microsome; conditions: read-out: Clearance
[8] = In vitro clearance in dog liver microsomes; type: ADME, Canis lupus familiaris, Microsome
[9] = Plasma half life (10 mg/kg, p.o.) in rat; type: ADME, organism-based; conditions: po; summary of the method: as §2
[10] = In vitro clearance in rat liver microsomes; type: ADME, Microsome; conditions: read-out: Clearance
[11] = system: Mus musculus; assay: Antitumor activity (32 mg/kg, p.o., b.i.d.) expressed as median survival time is its ability to inhibit lymphoma U-937 tumor growth inoculated in mice; type: functional
Summary of the method: (§3)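 SCID mice bearing U-937 lymphoma. Inhibitor given orally as HCl salt, either once (u.i.d.) or twice (b.i.d.) daily, in combination with the antitumor nucleoside AraA. Read-out was median survival time in days, compared with an untreated control group and an AraA-alone arm (10 mg/kg).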

[12] = system: Mus musculus; assay: Antitumor activity (10 mg/kg, p.o., b.i.d.) expressed as median survival time is its ability to inhibit lymphoma U-937 tumor growth inoculated in mice; type: functional; summary of the method: as §3
[13] = system: Mus musculus; assay: Antitumor activity (10 mg/kg, p.o., u.i.d.) expressed as median survival time is its ability to inhibit lymphoma U-937 tumor growth inoculated in mice; type: functional; summary of the method: as §3
[14] = system: Mus musculus; assay: Antitumor activity (32 mg/kg, p.o., u.i.d.) expressed as median survival time is its ability to inhibit lymphoma U-937 tumor growth inoculated in mice; type: functional; summary of the method: as §3
[15] = as §1; type: ADME, organism-based; conditions: in vivo; summary of the method: as §2
[16] = system: Mus musculus; assay: Antitumor activity (0.25 mg/kg, i.p.) on lymphoma U-937 tumor growth inoculated in mice; type: functional
Summary of the method: (§4)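 SCID mouse U-937 lymphoma model. Pentostatin given intraperitoneally once daily. Efficacy read as median survival time in days, relative to a control group.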

[17] = system: Mus musculus; assay: Antitumor activity (2.5, i.p.) on lymphoma U-937 tumor growth inoculated in mice; type: functional; summary of the method: as §4
[18] = system: Mus musculus; assay: Antitumor activity (10 mg/kg, p.o., b.i.d.) on lymphoma U-937 tumor growth inoculated in mice; type: functional; summary of the method: as §3

Row | half-life [9] [h] | CLint scaled [10] [mL/min/kg] | Compound | IC50 [1] [nM] | ED30 [2] [mg/kg] | Cmax [4] [ng/mL] | AUC [5] [ng·h/mL] | Clearance [8] [mL/min/kg] | further results
1 |  |  | NC(=O)c1cn(C(CO)CCc2cccc3ccccc23)cn1 (configuration not stated) | 570 |  |  |  |  | 
2 | 3.45 | 131 | C[C@H](O)[C@@H](CCc1cccc2nc(-c3ccc(Cl)cc3)oc12)n1cnc(C(N)=O)c1 |  | 0.6 | 5580 | 29600 | 6 | bioavailability [3]: 52%; bioavailability [6]: 50%; CLint scaled [7]: 34 mL/min/kg
3 | 1.09 | 643 | Cn1cc(CC[C@H](CO)n2cnc(C(N)=O)c2)c2cc(OCCCc3ccc(Cl)cc3)ccc21 | 6.7 |  | 210 | 260 |  | 
4 |  |  | C[C@H](O)[C@@H](CCc1cccc(Cl)c1Cl)n1cnc(C(N)=O)c1 | 15 | 1.6 | 1630 | 2110 | 21 | MST [11]: 42.5 days and 38 days; MST [12]: 34 days
5 |  |  | OC[C@H]1O[C@@H](n2cnc3c2N=CNC[C@H]3O)C[C@@H]1O [PENTOSTATIN] |  |  |  |  |  | MST [16]: 34 days; MST [17]: 42.5 days
6 |  |  | NC(N)=Nc1nc(-c2ccc(CNc3nc4ccccc4[nH]3)s2)cs1 | 700 |  |  |  |  | 
7 |  |  | Nc1ncnc2c1ncn2[C@@H]1O[C@H](CO)[C@@H](O)[C@@H]1O [VIDARABINE] |  |  |  |  |  | MST [18]: 34 days
8 |  |  | C[C@H](O)[C@@H](CCc1cccc2ccccc12)n1cnc(C(N)=O)c1 | 16 |  | 1250 | 1370 | 30 | 

Row | Compound | half-life [9] [h] | CLint scaled [10] [mL/min/kg] | IC50 [1] [nM] | ED30 [2] [mg/kg] | Cmax [4] [ng/mL] | AUC [5] [ng·h/mL] | Clearance [8] [mL/min/kg] | further results
9 | C[C@H](O)[C@@H](CCc1cccc2oc(-c3ccc(Cl)cc3)nc12)n1cnc(C(N)=O)c1 | 1.87 | 50 | 8.7 | 0.3 | 14700 | 56200 | 6.2 | bioavailability [6]: 81%; MST [13]: 43 days; MST [14]: 45.5 days; CLint scaled [7]: 12 mL/min/kg; bioavailability [15]: 86%
